The text below walks through data of ChEMBL document CHEMBL3862016 (Bioorg Med Chem Lett, 2016).

Activity calls are given as the source filed them. No cut-off for these calls is given here.

For assay [1], the target named is T1, Protein deacetylase HDAC6 (Homo sapiens, UniProt Q9UBN7).
T1 sequence (Q9UBN7 whole entry): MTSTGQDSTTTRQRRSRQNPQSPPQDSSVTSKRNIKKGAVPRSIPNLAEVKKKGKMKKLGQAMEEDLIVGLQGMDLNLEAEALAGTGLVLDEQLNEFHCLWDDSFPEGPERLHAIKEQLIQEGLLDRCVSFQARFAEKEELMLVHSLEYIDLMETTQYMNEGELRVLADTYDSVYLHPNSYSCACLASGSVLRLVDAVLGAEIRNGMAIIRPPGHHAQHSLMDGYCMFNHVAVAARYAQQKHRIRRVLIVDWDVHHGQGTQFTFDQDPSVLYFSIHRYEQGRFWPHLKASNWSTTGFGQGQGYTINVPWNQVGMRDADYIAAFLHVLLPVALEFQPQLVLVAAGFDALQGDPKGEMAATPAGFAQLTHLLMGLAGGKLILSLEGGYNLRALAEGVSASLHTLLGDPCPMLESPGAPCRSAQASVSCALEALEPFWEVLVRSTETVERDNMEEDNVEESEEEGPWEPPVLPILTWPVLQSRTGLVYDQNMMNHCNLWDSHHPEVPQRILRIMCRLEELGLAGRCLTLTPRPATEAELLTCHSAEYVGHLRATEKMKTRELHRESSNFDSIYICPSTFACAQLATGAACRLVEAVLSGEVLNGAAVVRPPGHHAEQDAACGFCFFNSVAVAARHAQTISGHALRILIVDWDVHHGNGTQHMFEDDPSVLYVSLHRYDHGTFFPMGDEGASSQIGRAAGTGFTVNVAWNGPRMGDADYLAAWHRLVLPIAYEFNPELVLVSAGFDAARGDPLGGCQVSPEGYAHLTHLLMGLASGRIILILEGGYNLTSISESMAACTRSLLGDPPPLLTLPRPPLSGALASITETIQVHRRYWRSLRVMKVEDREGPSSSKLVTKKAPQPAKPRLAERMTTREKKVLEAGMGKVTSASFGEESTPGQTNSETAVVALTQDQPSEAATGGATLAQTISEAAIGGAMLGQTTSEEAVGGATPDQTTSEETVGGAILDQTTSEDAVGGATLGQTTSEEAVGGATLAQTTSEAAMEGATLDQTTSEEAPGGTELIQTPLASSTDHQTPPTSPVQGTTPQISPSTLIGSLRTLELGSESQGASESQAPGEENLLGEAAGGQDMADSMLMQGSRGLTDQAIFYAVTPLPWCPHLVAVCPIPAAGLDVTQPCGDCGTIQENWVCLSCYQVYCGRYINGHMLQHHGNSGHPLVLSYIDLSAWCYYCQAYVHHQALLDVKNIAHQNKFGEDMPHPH
Description: Inhibition of HDAC6 (unknown origin) assessed as inhibition of fluorogenic peptide deacetylation.

Assay [2] has as its target Histone deacetylase 2 (Homo sapiens, UniProt Q92769). Description: Inhibition of HDAC2 (unknown origin) assessed as inhibition of fluorogenic peptide deacetylation.
Assay [3] addresses Histone deacetylase 3 (Homo sapiens, UniProt O15379). Description: Inhibition of HDAC3 (unknown origin) assessed as inhibition of fluorogenic peptide deacetylation.
Assay [4] has as its target Histone deacetylase 1 (Homo sapiens, UniProt Q13547). Description: Inhibition of HDAC1 (unknown origin) assessed as inhibition of fluorogenic peptide deacetylation.
For assay [5], the target named is T2, Androgen receptor (Homo sapiens, UniProt P10275).
T2 sequence (P10275 whole entry): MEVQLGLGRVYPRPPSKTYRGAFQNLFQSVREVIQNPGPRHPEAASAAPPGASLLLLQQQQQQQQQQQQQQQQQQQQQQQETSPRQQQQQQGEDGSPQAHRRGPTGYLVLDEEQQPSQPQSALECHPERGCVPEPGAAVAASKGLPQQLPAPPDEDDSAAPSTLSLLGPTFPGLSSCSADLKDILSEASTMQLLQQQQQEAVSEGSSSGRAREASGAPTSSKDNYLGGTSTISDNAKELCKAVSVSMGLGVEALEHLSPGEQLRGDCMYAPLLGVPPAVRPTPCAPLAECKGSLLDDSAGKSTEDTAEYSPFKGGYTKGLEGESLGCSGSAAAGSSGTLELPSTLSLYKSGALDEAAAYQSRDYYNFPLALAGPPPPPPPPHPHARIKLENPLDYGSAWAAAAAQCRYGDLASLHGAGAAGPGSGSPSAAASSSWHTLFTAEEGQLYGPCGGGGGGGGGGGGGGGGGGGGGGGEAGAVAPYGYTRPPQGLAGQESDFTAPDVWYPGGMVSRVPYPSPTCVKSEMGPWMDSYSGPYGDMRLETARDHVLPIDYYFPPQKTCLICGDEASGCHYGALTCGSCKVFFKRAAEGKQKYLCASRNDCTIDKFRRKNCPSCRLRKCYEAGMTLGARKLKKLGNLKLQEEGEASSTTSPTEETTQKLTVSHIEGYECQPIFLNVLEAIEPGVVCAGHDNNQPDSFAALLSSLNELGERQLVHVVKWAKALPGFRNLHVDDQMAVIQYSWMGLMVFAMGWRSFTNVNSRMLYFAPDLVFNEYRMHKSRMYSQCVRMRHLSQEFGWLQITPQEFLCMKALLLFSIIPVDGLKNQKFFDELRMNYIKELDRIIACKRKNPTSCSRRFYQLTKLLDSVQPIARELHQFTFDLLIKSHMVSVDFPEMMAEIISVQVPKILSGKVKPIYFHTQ
In words: Displacement of [3H]mibolerone from androgen receptor (unknown origin) in membranes after 24 hrs by HAP adsorption assay.

The target in assay [6] is T3, Androgen receptor (Homo sapiens) (UniProt P10275).
T3 sequence (whole entry): T2 sequence (P10275 whole entry)
In words: Antagonist activity at AR in human LNCAP cells assessed as suppression of DHT-induced AR protein level measured after 24 hrs relative to control. Type of assay: cell-based. The method, boiled down:
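LNCaP cells were stimulated with 10 nM DHT and co-treated with test agent for 24 h. Whole-cell extracts were resolved on an acrylamide gel and immunoblotted for AR and acetylated tubulin, with actin as the loading control. AR protein level was normalized to actin and compared with vehicle-treated cells.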

Chain of Histone deacetylase 1 (Q13547 whole entry): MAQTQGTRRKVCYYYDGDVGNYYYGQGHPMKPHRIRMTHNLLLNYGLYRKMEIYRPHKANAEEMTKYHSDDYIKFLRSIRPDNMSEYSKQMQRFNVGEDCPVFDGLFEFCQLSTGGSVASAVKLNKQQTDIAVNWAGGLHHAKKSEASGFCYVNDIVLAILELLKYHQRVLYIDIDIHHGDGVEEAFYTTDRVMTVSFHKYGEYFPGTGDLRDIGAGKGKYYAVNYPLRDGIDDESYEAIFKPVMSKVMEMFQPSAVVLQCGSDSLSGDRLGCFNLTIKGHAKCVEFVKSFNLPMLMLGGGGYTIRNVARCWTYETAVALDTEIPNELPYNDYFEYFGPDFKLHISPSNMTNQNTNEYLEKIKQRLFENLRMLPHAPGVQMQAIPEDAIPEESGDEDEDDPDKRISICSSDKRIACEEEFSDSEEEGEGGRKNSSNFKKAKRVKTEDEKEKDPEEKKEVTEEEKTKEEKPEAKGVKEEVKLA
Chain of Histone deacetylase 3 (O15379 whole entry): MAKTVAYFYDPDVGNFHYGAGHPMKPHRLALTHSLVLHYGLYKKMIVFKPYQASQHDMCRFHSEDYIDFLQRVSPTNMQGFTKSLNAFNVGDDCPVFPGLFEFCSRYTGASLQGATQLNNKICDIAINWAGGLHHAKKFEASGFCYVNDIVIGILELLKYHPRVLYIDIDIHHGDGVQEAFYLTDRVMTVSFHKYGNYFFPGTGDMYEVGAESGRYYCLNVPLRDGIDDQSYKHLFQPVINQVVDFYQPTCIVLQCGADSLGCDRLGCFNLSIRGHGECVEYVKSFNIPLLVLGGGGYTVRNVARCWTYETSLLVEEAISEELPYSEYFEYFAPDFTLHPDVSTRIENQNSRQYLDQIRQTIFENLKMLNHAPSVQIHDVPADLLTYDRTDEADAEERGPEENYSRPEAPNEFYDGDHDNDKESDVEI
Chain of Histone deacetylase 2 (Q92769 whole entry): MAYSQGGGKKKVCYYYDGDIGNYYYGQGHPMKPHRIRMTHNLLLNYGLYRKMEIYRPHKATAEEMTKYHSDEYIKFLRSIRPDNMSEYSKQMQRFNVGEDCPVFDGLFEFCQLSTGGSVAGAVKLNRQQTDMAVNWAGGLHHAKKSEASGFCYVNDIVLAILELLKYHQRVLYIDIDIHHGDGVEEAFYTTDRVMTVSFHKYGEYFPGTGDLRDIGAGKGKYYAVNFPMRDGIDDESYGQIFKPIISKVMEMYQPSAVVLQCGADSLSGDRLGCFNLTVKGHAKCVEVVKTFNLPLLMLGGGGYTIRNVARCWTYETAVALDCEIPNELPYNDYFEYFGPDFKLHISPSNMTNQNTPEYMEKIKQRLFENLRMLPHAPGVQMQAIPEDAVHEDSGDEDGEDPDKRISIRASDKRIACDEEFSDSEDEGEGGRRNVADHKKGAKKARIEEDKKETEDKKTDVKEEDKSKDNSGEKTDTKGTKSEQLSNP

With `CC1(C)C(=O)N(c2ccc(C#N)c(C(F)(F)F)c2)C(=S)N1c1ccc(C(=O)Nc2ccccc2N)c(F)c1`, the IC50 (in general, the concentration needed to halve the response being measured) in assay [1] was found to be 47.3 µM; in assay [2], 14.1 µM; in assay [3] it was 5.4 µM; in assay [4], 6.19 µM; in assay [5] it was 0.33 µM.

In the case of `CC1(C)C(=O)N(c2ccc(C#N)c(C(F)(F)F)c2)C(=S)N1c1ccc(C(=O)NCCCCCCC(=O)Nc2ccccc2N)c(F)c1`, the half-inhibitory concentration (IC50) was over 10 µM in assay [1]; 3.37 µM in assay [2]; 0.28 µM in assay [3]; over 10 µM in assay [4]; under 0.03 µM in assay [5].

In the case of `CC1(C)C(=O)N(c2ccc(C#N)c(C(F)(F)F)c2)C(=S)N1c1ccc(C(=O)NCCCCCCc2ccc(C(=O)C(F)(F)F)s2)c(F)c1`, the IC50 in assay [1] was over 10 µM; in assay [2], over 10 µM; in assay [3] it was over 10 µM; in assay [4], over 10 µM; in assay [5] it was 0.068 µM.

For the compound `CN1CCc2c(c3ccccc3n2Cc2ccc(C(=O)NO)cc2)C1`, the inhibition entry in assay [6] is “Active”.

In the case of `CC1(C)C(=O)N(c2ccc(C#N)c(C(F)(F)F)c2)C(=S)N1c1ccc(C(=O)NCCCCCCn2cccc(O)c2=S)c(F)c1`, the 50% inhibitory concentration (IC50) was over 10 µM in assay [1]; 3.33 µM in assay [2]; over 10 µM in assay [3]; over 10 µM in assay [4]; under 0.03 µM in assay [5].

On to `CC1(C)C(=O)N(c2ccc(C#N)c(C(F)(F)F)c2)C(=S)N1c1ccc(C(=O)NCCOCCC(=O)NO)c(F)c1`, for which the IC50 in assay [1] is 0.495 µM; in assay [2], 86.5 µM; in assay [3], 49.2 µM; in assay [4], 58.1 µM; in assay [5], 0.078 µM.

In the case of `CC1(C)C(=O)N(c2ccc(C#N)c(C(F)(F)F)c2)C(=S)N1c1ccc(C(=O)NCCCCCCn2cccc(O)c2=O)c(F)c1`, the IC50 in assay [1] is over 100 µM; in assay [2], over 100 µM; in assay [3] it was over 100 µM; in assay [4] it was over 100 µM; in assay [5], 0.25 µM.

In the case of `CC1(C)C(=O)N(c2ccc(C#N)c(C(F)(F)F)c2)C(=S)N1c1ccc(C(=O)NCCCNS(N)(=O)=O)c(F)c1`, the IC50 in assay [1] was over 100 µM; in assay [2] it was over 100 µM; in assay [3] it was over 100 µM; in assay [4], over 100 µM; in assay [5] it was 0.35 µM.

On to `CC1(C)C(=O)N(c2ccc(C#N)c(C(F)(F)F)c2)C(=S)N1c1ccc(/C=C/C(=O)Nc2ccccc2N)c(F)c1`, for which the IC50 in assay [1] was 60 µM; in assay [2] it was over 100 µM; in assay [3] it was 20.2 µM; in assay [4], over 100 µM; in assay [5] it was 0.23 µM.

As to `CC1(C)C(=O)N(c2ccc(C#N)c(C(F)(F)F)c2)C(=S)N1c1ccc(C(=O)NCCCCCCNS(N)(=O)=O)c(F)c1`, the 50% inhibitory concentration (IC50) in assay [1] is 1.12 µM; in assay [2] it was over 100 µM; in assay [3] it was over 100 µM; in assay [4], over 100 µM; in assay [5], 0.11 µM.

Consider `CC1(C)C(=O)N(c2ccc(C#N)c(C(F)(F)F)c2)C(=S)N1c1ccc(C(=O)NCCCn2cccc(O)c2=O)c(F)c1`, for which the IC50 is 14 µM in assay [1]; over 100 µM in assay [2]; over 100 µM in assay [3]; over 100 µM in assay [4]; 0.56 µM in assay [5].

Regarding `CC1(C)C(=O)N(c2ccc(C#N)c(C(F)(F)F)c2)C(=S)N1c1ccc(C(=O)OCCCCCC(=O)NO)c(F)c1`, the concentration for half-maximal inhibition (IC50) in assay [1] was determined as 0.002 µM; in assay [2] it was 1.1 µM; in assay [3] it was 2 µM; in assay [4], 3.15 µM; in assay [5] it was 0.043 µM.

Take `CC1(C)C(=O)N(c2ccc(C#N)c(C(F)(F)F)c2)C(=S)N1c1ccc(Cn2ccc3cc(/C=C/C(=O)NO)ccc32)c(F)c1`: the IC50 in assay [1] is 2.03 µM; in assay [2] it was over 100 µM; in assay [3], over 100 µM; in assay [4] it was over 100 µM; in assay [5] it was under 0.03 µM.
